Screening data from PubChem BioAssay.
In the library only some 1.2% were active in any assay of this set; here they are far more common.
MsrA inhibitor = inhibits bovine methionine sulfoxide reductase A | purified bovine MsrA, absorbance read-out | inhibition, % at 15.5 µM | 360,000 compounds, 0.75% hits; in the data active means inhibition above about 4.5%
MsrA act = activates bovine MsrA enzyme; purified bovine MsrA, absorbance read-out; activation, % at 10.6 µM; 360,000 compounds, 0.3% hits; AID 602163; in the data active means activation above about 7.5%
proCasp7 act = activates human procaspase-7, counter-screen for procaspase-3 activators | activation, % at 8.5 µM | 330,000 compounds, 0.093% hits | AID 463210 | recombinant procaspase-7, Ac-DEVD-pNA absorbance 405 nm; D23A/D198A/D206A triple mutant, cannot self-cleave; scale: DMSO 0, 5 µM enzyme 100;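 active means percent activation above the screen-wide mean plus 3 SD, cut at about 25% in these data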
Target sequence (P55210 whole entry D23A/D198A/D206A): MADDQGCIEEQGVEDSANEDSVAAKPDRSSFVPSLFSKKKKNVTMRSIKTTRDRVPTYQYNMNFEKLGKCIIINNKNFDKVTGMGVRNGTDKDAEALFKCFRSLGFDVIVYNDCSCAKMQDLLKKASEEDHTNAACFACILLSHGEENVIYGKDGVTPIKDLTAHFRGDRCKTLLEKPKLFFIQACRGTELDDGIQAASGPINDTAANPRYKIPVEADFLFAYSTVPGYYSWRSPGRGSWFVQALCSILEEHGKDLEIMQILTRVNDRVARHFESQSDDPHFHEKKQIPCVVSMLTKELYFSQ
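buffer or medium = Zinc-free HEPES/NaCl buffer, pH 7.4 | material = Procaspase-7 triple mutant (PC-7 D3A) | input = 2 µM procaspase-7 mutant as dispensed | signal = Epi-absorbance of released pNA at 405 nm, two timepoints | timing = 1 h preincubation, 2 h reaction | replicates = singlicate compound testing | evaluation = % activation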
Bfl-1 A1 inh = inhibitors of the anti-apoptotic protein A1, read as caspase activation. MEF A1-2A-BIM cells, Caspase-Glo 3/7 luminescence, 3 h; percent of clofoctol response, vehicle zero. caspase activation, % (no concentration beside the values). 330,000 compounds, 0.066% hits. AID 2462;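 active means over half of replicate activation scores above 10%, or exactly half above 10 with the replicate mean above 10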
procasp3 activ = activators of human procaspase-3; P42574; recombinant procaspase-3 D3A, Ac-DEVD-pNA absorbance 405 nm; activation, % at 8.5 µM; 330,000 compounds, 0.11% hits;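 active means activation above the mean of all tested compounds plus 3 SD, cut at about 21% in these data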
Target sequence (P42574 whole entry D9A/D28A/D175A): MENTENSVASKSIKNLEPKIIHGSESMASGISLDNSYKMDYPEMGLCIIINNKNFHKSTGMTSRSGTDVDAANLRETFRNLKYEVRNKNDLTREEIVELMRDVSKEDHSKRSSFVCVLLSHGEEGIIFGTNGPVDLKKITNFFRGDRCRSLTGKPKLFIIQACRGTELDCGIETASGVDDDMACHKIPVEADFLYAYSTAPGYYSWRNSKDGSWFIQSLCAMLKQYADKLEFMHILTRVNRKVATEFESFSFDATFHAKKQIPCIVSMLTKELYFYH
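material = Procaspase-3 D3A mutant | probe or stimulus = Ac-DEVD-pNA | compound = single dose, 8.5 µM nominal compound, 0.8% DMSO | timing = 1 h preincubation, 2 h reaction | measured by = 405 nm absorbance of p-nitroaniline, reads at 0 and 120 min | benchmarks = DMSO-only low control, 5 µM PC-3 D3A high control | repeats = singlicate, each compound tested once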
Numbers stand for hits; - = inactive; . = no result given.

SMILES | MsrA inhibitor | MsrA act | proCasp7 act | Bfl-1 A1 inh | procasp3 activ
CC(O)(CS(=O)(=O)Cc1ccccc1)C(=O)Nc1cccc(C(F)(F)F)c1 (configuration not stated) | - | 10.3 | - | - | -
CCCNC(=O)CN(Cc1ccco1)S(=O)(=O)c1ccc(OCC)cc1 | - | - | - | - | -
CCOC(=O)CCCNS(=O)(=O)c1c(C)ccc2nsnc12 | - | - | - | 6.6 | -
O=C(Cn1cc(COc2ccc(Br)cc2[N+](=O)[O-])nn1)c1ccc(O)cc1 | 4.6 | - | . | . | .
Cc1ccc(N=Cc2ccc(N(C)C)cc2)cc1C | - | - | - | - | -
CC(=O)Nc1ccc(NC(=O)C(C)OC(=O)/C=C/c2cn(-c3ccccc3)nc2-c2cccnc2)cc1 (configuration not stated) | - | - | - | 15.7 | -
N#Cc1ccc(OCCCN2CCC(C(O)(C3=CCCC3)c3ccccc3)CC2)cc1 (configuration not stated) | - | . | . | . | .
CCOC(=O)CSc1nc2sc3c(c2c(=O)n1-c1ccc(C)cc1)CCN(C)C3 | 4.6 | - | . | - | .
CC1C/C(=C\c2cccnc2)C(=O)/C(=C/c2cccnc2)C1 (configuration not stated) | 5.2 | - | - | - | -
O=C(CCc1c[nH]c2ccccc12)Nc1ccc(Nc2cccnc2)cc1 | - | . | . | . | .
CC(NC(=O)/C=C/c1ccccc1[N+](=O)[O-])C1CC2CCC1C2 (configuration not stated) | - | - | - | - | -
COc1ccc(/C=C/C(=O)Nc2nc(C)cc(C)n2)cc1OC | 4.9 | - | - | - | -
Nc1nnc(CC(=O)N/N=C\c2ccc(-c3cccc(Cl)c3)o2)s1 | - | - | - | - | -
O=C(N/N=C/c1ccc2nccnc2c1)c1ccccc1O | - | . | - | - | -
COc1ccc(NC(=O)C(=O)N/N=C\c2ccc(CNC(=O)C(=O)Nc3ccc(C)c(C)c3)o2)c(OC)c1 | . | . | - | 23.6 | -
CC(C)(C)C(=O)NCCCc1nc2ccccc2n1CCCOc1ccc(Cl)cc1 | - | 10.2 | - | - | -
O=C(N[C@H](C(=O)N1CCC[C@H]1C(=O)NCc1ccccc1)c1ccccc1)c1ccccc1 | - | . | . | . | .
CCCOc1ccc(CNC(=O)c2ccc3nc(N4CCOCC4)sc3c2)cc1 | - | - | - | - | -
CCOC(=O)C(C)N1N=C(/C=C/c2ccc(OC)cc2)CCC1=O (configuration not stated) | 6.1 | - | - | - | -
CCS(=O)(=O)c1ncc(Cl)c(C(=O)Nc2ccc(S(=O)(=O)N3CCC(C)CC3)cc2)n1 | - | - | - | 41.7 | -
CC(=O)COc1cc2c(-c3cc4ccccc4o3)cc(=O)oc2cc1C | 7.1 | - | - | - | -
Cc1cccc(C)c1NC(=O)C1CCCN(CCCc2ccccc2)C1 (configuration not stated) | - | - | . | . | .
COc1ccc(C(=O)NCC2CCN(C(=O)C(=O)c3cc4ccccc4o3)CC2)c(OC)c1 | - | . | . | . | .
C=CCNC(=O)/C(=C\C=C\c1ccccc1)NC(=O)c1ccccc1Cl | - | - | - | - | -
Cc1cc(C(C#N)c2ccc(Cl)cc2)c(Cl)cc1NC(=O)c1cc(I)cc(I)c1O (configuration not stated) | - | - | - | 5.8 | -
SMILES | MsrA inhibitor | MsrA act | proCasp7 act | Bfl-1 A1 inh | procasp3 activ
COC(=O)C1=C(C)N(Cc2cccc(C(F)(F)F)c2)C(=NCc2cc(OC)c(OC)c(OC)c2)NC1c1ccc(F)cc1 (configuration not stated) | - | . | . | . | .
O=C(Nc1ccc(C(=O)O)cc1)/C(=C\c1ccc2c(c1)OCO2)NC(=O)c1ccccc1 | - | - | - | - | -
CCOC(=O)c1oc2ccccc2c1NC(=O)CN1CCOCC1 | - | - | - | - | -
CC(=O)CSc1ccc(-c2nc3cc(C)c(C)cc3[nH]2)cn1 | 4.7 | - | - | - | -
CCOC(=O)c1oc2ccccc2c1NC(=O)CN1CCN(C)CC1 | - | - | - | 17.1 | -
O=C(O)CCC(=O)N1CCN(c2ccc(C(=O)c3ccc(F)cc3)cc2)CC1 | 4.7 | - | - | - | -
Cc1cc(C)c(S(=O)(=O)N2CCCCC2)c(C)c1N(C)S(=O)(=O)c1ccccc1 | - | 9.7 | - | - | -
CC(C)Cn1c(O)c(/C=C2\C=NN=C2c2ccccc2)sc1=S | - | - | - | 17.5 | -
CCNC(=O)c1cc2c(c(-c3cccc(-c4cncnc4)c3)n1)[C@@H](CCO)N(C(C)=O)C2 | - | - | . | . | .
O=C1Nc2ccccc2/C1=N\N=C\c1ccc(O)c(O)c1 | - | - | - | - | -
CCOC(=O)CN1N=C(/C=C/c2ccc(OC)cc2)CCC1=O | 6.1 | - | - | - | -
COc1cc(OC)c(-c2sc(Nc3ccccc3)n[n+]2-c2ccc(F)cc2)cc1OC | 4.6 | - | - | - | -
CCN(CC)CCN(C(=O)c1cc2c(ccc3ccccc32)oc1=O)c1nc2cc3c(cc2s1)OCCO3 | - | - | - | 7.2 | -
CCc1ccc(NC(=O)c2nc(S(=O)(=O)Cc3ccccc3)ncc2Cl)cc1 | - | - | - | 11.0 | -
CCOc1ccc(-n2c(SCC(=O)Nc3ccc(Br)cc3)nc3n[nH]c(C)c3c2=N)cc1 | - | - | - | 8.4 | -
COc1cccc(CN(C)S(=O)(=O)c2c(C)noc2C)c1OC | - | - | . | . | .
COc1ccc(/C=C/C(=O)Nc2nonc2NC(C)=O)cc1 | 4.6 | - | - | - | -
O=C(c1ccco1)N1N=C(c2cccs2)CC1c1ccccc1O (configuration not stated) | 5.9 | - | - | - | -
O=C(NCc1ccccn1)c1nc(Cn2ccc([N+](=O)[O-])n2)no1 | - | - | - | - | -
CCOC(=O)c1ccc(-c2ccc(/C=N/NC(=O)CN(c3cccc(C)c3)S(C)(=O)=O)o2)cc1 | - | - | - | 17.4 | -
COC(=O)N1Cc2ccnnc2CC1c1ccccc1-c1ccccc1 (configuration not stated) | - | . | . | . | .
COc1cc(/C=N/Nc2nc3ccccc3o2)cc(OC)c1O | 4.6 | - | - | - | -
O=c1[nH]c2cc(Cl)c(Br)cc2o1 | - | - | . | . | .
COc1ccc(/C=C/C(=O)Nc2cc(C)on2)cc1 | - | - | - | - | -
COC(=O)[C@]1(Cc2ccccc2)NC=C(C(=O)c2ccc(F)cc2)[C@@H]1c1ccccc1 | - | . | . | . | .
c1ccc2[nH]c(-c3cscn3)nc2c1 | - | - | - | - | -
O=C(Nc1ccc(Cl)cc1Cl)c1cccc(N2C(=O)C=CC2=O)c1 | - | - | - | 13.9 | -
O=[N+]([O-])c1ccc(Oc2cccnc2)c([N+](=O)[O-])c1 | 4.5 | - | . | . | .
CC(C)c1c(O)nc(SCC(=O)N2CCCCC2)[nH]c1=O | - | - | - | - | -
